Measurements as given in publication PMC8116641 (Archives of Virology, 2021).
“Also recorded” adds a separate entry of the source. Read-outs that look alike come from different tables or passages of the source.

Tests used:
[1] = Cytotoxicity assay, microtetrazolium test; type: cell-based; details: dog, MDCK cells
In short: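 MDCK cells were exposed for 48 h at 36°C in 5% CO2 to threefold serial dilutions of test compound in MEM, in triplicate. After two PBS washes, cells were incubated for 1 h with MTT ([…] in PBS). The formazan was dissolved in DMSO and OD was read at 535 nm. OD was plotted against concentration to calculate CC50.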

[2] = tested on: influenza A virus A/Puerto Rico/8/34 (H1N1) (PR8 (H1N1)); assay: microbe, parasite or virus in culture; type: cell-based; details: for IC50: Influenza A virus, H1N1|PR8, MDCK, read-out: IC50 (50% virus-inhibiting concentration)
[3] = tested on: influenza A virus A/Aichi/2/68 (H3N2) (Aichi (H3N2)); assay: microbe, parasite or virus in culture; type: cell-based; details: for IC50: read-out: IC50 (50% inhibitory concentration)
[4] = tested on: influenza A virus A/California/07/09 (H1N1)pdm09 (Cal (H1N1)pdm09); assay: microbe, parasite or virus in culture; type: cell-based; details: for IC50: read-out: IC50 (50% inhibitory concentration)
[5] = target: receptor-binding activity of viral HA of influenza A virus PR8 (H1N1) (Influenza A virus, UniProt P03452); type: biochemical
[6] = tested on: influenza A virus PR8 (H1N1); type: cell-based
[7] = tested on: influenza A viruses (H1, H1pdm09, and H3 subtypes); assay: microbe, parasite or virus in culture; type: cell-based; details: read-out: IC50 value (depending on the virus)

receptor-binding activity of viral HA of influenza A virus PR8 (H1N1), sequence (P03452 18-343 limits assumed): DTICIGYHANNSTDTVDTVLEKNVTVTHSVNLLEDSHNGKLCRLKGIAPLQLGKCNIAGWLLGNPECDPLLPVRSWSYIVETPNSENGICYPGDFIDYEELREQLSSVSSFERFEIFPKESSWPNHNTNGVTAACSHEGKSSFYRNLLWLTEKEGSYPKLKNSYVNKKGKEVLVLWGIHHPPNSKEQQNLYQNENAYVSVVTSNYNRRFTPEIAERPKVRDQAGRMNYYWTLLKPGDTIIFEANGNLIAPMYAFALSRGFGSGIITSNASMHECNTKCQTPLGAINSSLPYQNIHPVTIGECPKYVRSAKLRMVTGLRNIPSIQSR
receptor-binding activity of viral HA of influenza A virus PR8 (H1N1), sequence (P03452 344-565 limits assumed): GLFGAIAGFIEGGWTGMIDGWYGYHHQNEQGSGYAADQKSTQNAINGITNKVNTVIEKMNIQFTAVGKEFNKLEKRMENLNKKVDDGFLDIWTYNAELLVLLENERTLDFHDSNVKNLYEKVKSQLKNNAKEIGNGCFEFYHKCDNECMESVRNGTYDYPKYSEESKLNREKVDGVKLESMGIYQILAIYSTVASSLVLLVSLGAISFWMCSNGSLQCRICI

Compound | CC50 at 48 h [1] | SI (selectivity index, CC50/IC50) [2] | IC50 [2] | other results
CC(N)C1C[C@@H]2CC[C@H]1C2 (stereo partly drawn) [Deitiforine, reference compound] | 1270 ± 81 µM |  |  | 
CC[N+](C)(CC)CC(=O)O[C@H]1C[C@@H]2CC[C@@]1(C)C2(C)C.[I-] [11a, N,N-Diethyl-N-methyl-2-oxo-2-((1S,2S,4S)-1,7,7-trimethylbicyclo[2.2.1]heptan-2-yloxy)ethanaminium iodide] | 850 ± 38 µM | 3 | 316 ± 40 µM | 
NC12CC3CC(CC(C3)C1)C2 [Amantadine, reference compound] | 284 ± 21 µM | 4 | 64.2 ± 4.7 µM | 
CC(N)C12CC3CC(CC(C3)C1)C2 (stereo not drawn) [Rimantadine, reference compound] | 335 ± 27 µM | 5 | 67 ± 4.9 µM | 
NC(=O)c1ncn([C@@H]2O[C@H](CO)[C@@H](O)[C@H]2O)n1 [Ribavirin, reference compound] | > 2000 µM | >81 | 24.6 µM | SI (selectivity index, CC50/IC50) [3]: 52; IC50 ([3]; Influenza A virus, H3N2, MDCK): 41 ± 3.9 µM; SI (selectivity index, CC50/IC50) [4]: 61; IC50 ([4]; Influenza A virus, H1N1, MDCK): 35 ± 4.6 µM
CC1(C)[C@H]2CC[C@]1(C)[C@H](OC(=O)CCC[N+](C)(C)C)C2 [10c, N,N,N-Trimethyl-4-oxo-4-((1S,2R,4S)-1,7,7-trimethylbicyclo[2.2.1]heptan-2-yloxy)butan-1-aminium iodide] | 264 ± 15 µM |  | > 117 µM | 
CC1(C)[C@@H]2CC[C@@]1(C)/C(=N/CC[N+](C)(C)C)C2.[I-] [compound 6, N,N,N-Trimethyl-2-((E)-((1R,4R)-1,7,7-trimethylbicyclo[2.2.1]heptan-2-ylidene)amino)ethanaminium iodide] | > 2100 µM | > 18 | 115 ± 10 µM | 
CC1(C)[C@H]2CC[C@]1(C)[C@H](OC(=O)C[N+](C)(C)C)C2.[I-] [10a, N,N,N-Trimethyl-2-oxo-2-((1S,2R,4S)-1,7,7-trimethylbicyclo[2.2.1]heptan-2-yloxy)ethanaminium iodide] | 1310 ± 126 µM | 546 | 2.4 ± 0.4 µM | Effect on hemagglutination titer of the virus [5]: did not change this value; SI (selectivity index, CC50/IC50) [3]: 142; IC50 [3]: 9.2 ± 1.3 µM; SI (selectivity index, CC50/IC50) [4]: 78; IC50 ([4]; Influenza A virus, H1N1, MDCK): 16.9 µM; IC50 [4]: 16.8 ± 3.1 µM; Infectious activity of the virus when compound is added late [6]: not statistically different from the control values; Time of addition at which the compound is most effective [6]: most effective when added at the early stages of the viral life cycle; also recorded: most effective when added within 0–2 hours after infection; IC50 [7]: 2.4 to 16.8 µM
CC1(C)[C@@H]2CC[C@@]1(C)/C(=N/CCC[N+](C)(C)C)C2.[I-] [compound 7, N,N,N-Trimethyl-3-((E)-((1R,4R)-1,7,7-trimethylbicyclo[2.2.1]heptan-2-ylidene)amino)propan-1-aminium iodide] | > 1990 µM | > 14 | 144 ± 12 µM | 
CC[N+](C)(CC)CCC(=O)O[C@H]1C[C@@H]2CC[C@@]1(C)C2(C)C [11b, N,N-Diethyl-N-methyl-3-oxo-3-((1S,2S,4S)-1,7,7-trimethylbicyclo[2.2.1]heptan-2-yloxy)propan-1-aminium iodide] | 69 ± 6 µM |  | > 37 µM | 
